Source: ChEMBL document CHEMBL1687708, “Efficacy of oritavancin in a murine model of Bacillus anthracis spore inhalation anthrax” (Antimicrob Agents Chemother, 2008)
Values after ≈ are worked out from the molar mass of the structure shown.

Columns and labels:
[1] = test system: Bacillus anthracis; assay: Antimicrobial activity against Bacillus anthracis infected mouse spore inhalation anthrax model assessed as bacterial load per gram of lung tissue at 30 mg/kg, ip every 12 hrs for 14 days treated 24 hrs postinfection; type: functional; conditions: route intraperitoneal
[2] = test system: Bacillus anthracis; assay: Antimicrobial activity against Bacillus anthracis infected mouse spore inhalation anthrax model assessed as bacterial load per gram of lung tissue at 30 mg/kg, ip every 12 hrs for 14 days treated 36 hrs postinfection; type: functional; conditions: route intraperitoneal
[3] = test system: Bacillus anthracis; assay: Antimicrobial activity against Bacillus anthracis infected mouse spore inhalation anthrax model assessed as bacterial load per gram of lung tissue at 30 mg/kg, ip every 12 hrs for 14 days treated 48 hrs postinfection; type: functional; conditions: route intraperitoneal
[4] = test system: Bacillus cereus; assay: Antimicrobial activity against Bacillus cereus ATCC 4342 by broth microdilution method; type: functional
In short: (§1)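 B. cereus ATCC 4342 went through stepwise selection for 20 cycles in cation-adjusted Mueller-Hinton broth with doubling drug dilutions. Each cycle was seeded from the previous day's 0.5× MIC wells, in two independent rounds per drug. Selectants showing a fourfold or greater MIC rise were passaged 5 days without drug. Their MICs were then read alongside the parent strain. Oritavancin assays carried 0.002% polysorbate 80 throughout.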

[5] = test system: Bacillus cereus; assay: Antimicrobial activity against Bacillus cereus ATCC 4342 selected after 20 daily cycles of drug selection followed by 5 days of nonselective growth by broth microdilution method; type: functional; conditions: ATCC 4342, 120 h; in short: as §1
[6] = test system: Bacillus cereus; assay: Ratio of MIC for Bacillus cereus ATCC 4342 selected after 20 daily cycles of drug selection followed by 5 days of nonselective growth to MIC for Bacillus cereus ATCC 4342; type: functional; in short: as §1
[7] = test system: Bacillus anthracis; assay: animal or person; conditions: in Mus musculus, ip
[8] = test system: Bacillus anthracis; assay: animal or person; conditions: in Mus musculus, ip; remark: listed apart in the source
[9] = test system: Bacillus anthracis; assay: animal or person; conditions: in Mus musculus, ip; remark: listed apart in the source
[10] = test system: Bacillus anthracis; assay: animal or person; conditions: in Mus musculus, iv
[11] = test system: Bacillus anthracis; assay: animal or person; conditions: in Mus musculus, ip; remark: listed apart in the source
[12] = test system: Bacillus anthracis; assay: Antimicrobial activity against Bacillus anthracis by broth microdilution method in presence of polysorbate-80; type: functional
[13] = test system: Bacillus anthracis; assay: Ratio of MIC90 for Bacillus anthracis in presence of polysorbate-80 to MIC90 for Bacillus anthracis; type: functional
[14] = test system: Bacillus anthracis; assay: Antimicrobial activity against Bacillus anthracis Ames by broth microdilution method in presence of polysorbate-80; type: functional
[15] = test system: Bacillus anthracis; assay: Antimicrobial activity against Bacillus anthracis infected mouse spore inhalation anthrax model; type: functional; conditions: inhaled or nasal
[16] = test system: Bacillus anthracis; assay: Antimicrobial activity against Bacillus anthracis infected mouse spore inhalation anthrax model assessed as survival rate at 30 mg/kg, ip every 48 hrs for 14 days treated 24 hrs postinfection; type: functional; conditions: route intraperitoneal
[17] = test system: Bacillus anthracis; assay: Antimicrobial activity against Bacillus anthracis infected mouse spore inhalation anthrax model assessed as survival rate at 10 mg/kg, ip every 48 hrs for 14 days treated 24 hrs postinfection; type: functional; conditions: route intraperitoneal
[18] = test system: Bacillus anthracis; assay: Antimicrobial activity against Bacillus anthracis infected mouse spore inhalation anthrax model assessed as survival rate at 3 mg/kg, ip every 48 hrs for 14 days treated 24 hrs postinfection; type: functional; conditions: route intraperitoneal
[19] = test system: Bacillus anthracis; assay: Antimicrobial activity against Bacillus anthracis infected mouse spore inhalation anthrax model assessed as survival rate at 1 mg/kg, ip every 48 hrs for 14 days treated 24 hrs postinfection; type: functional; conditions: route intraperitoneal
[20] = test system: Bacillus anthracis; assay: Antimicrobial activity against Bacillus anthracis infected mouse spore inhalation anthrax model assessed as survival rate at 0.3 mg/kg, ip every 48 hrs for 14 days treated 24 hrs postinfection; type: functional; conditions: route intraperitoneal
[21] = test system: Bacillus anthracis; assay: Antimicrobial activity against Bacillus anthracis infected mouse spore inhalation anthrax model assessed as survival rate at 0.1 mg/kg, ip every 48 hrs for 14 days treated 24 hrs postinfection; type: functional; conditions: route intraperitoneal
[22] = test system: Bacillus anthracis; assay: Antimicrobial activity against Bacillus anthracis infected mouse spore inhalation anthrax model assessed as survival rate at 50 mg/kg, iv administered as single dose treated 24 hrs postinfection; type: functional
[23] = test system: Bacillus anthracis; assay: Antimicrobial activity against Bacillus anthracis infected mouse spore inhalation anthrax model assessed as survival rate at 15 mg/kg, iv administered as single dose treated 24 hrs postinfection; type: functional
[24] = test system: Bacillus anthracis; assay: Antimicrobial activity against Bacillus anthracis infected mouse spore inhalation anthrax model assessed as survival rate at 5 mg/kg, iv administered as single dose treated 24 hrs postinfection; type: functional
[25] = test system: Bacillus anthracis; assay: Antimicrobial activity against Bacillus anthracis infected mouse spore inhalation anthrax model assessed as survival rate at 10 mg/kg, ip every 48 hrs for 14 days treated 36 hrs postinfection; type: functional; conditions: route intraperitoneal
[26] = test system: Bacillus anthracis; assay: Antimicrobial activity against Bacillus anthracis infected mouse spore inhalation anthrax model assessed as survival rate at 10 mg/kg, ip every 48 hrs for 14 days treated 48 hrs postinfection; type: functional; conditions: route intraperitoneal
[27] = test system: Bacillus anthracis; assay: Antimicrobial activity against Bacillus anthracis infected mouse spore inhalation anthrax model assessed as survival rate at 50 mg/kg, iv administered as single dose treated 42 hrs postinfection; type: functional
[28] = test system: Bacillus anthracis; assay: Antimicrobial activity against Bacillus anthracis infected mouse spore inhalation anthrax model assessed as survival rate at 50 mg/kg, iv administered as single dose treated 24 hrs before infection measured on 33 days postinfection; type: functional
[29] = test system: Bacillus anthracis; assay: Antimicrobial activity against Bacillus anthracis infected mouse spore inhalation anthrax model assessed as survival rate at 50 mg/kg, iv administered as single dose treated 7 days before infection measured on 33 days postinfection; type: functional
[30] = test system: Bacillus anthracis; assay: Antimicrobial activity against Bacillus anthracis infected mouse spore inhalation anthrax model assessed as survival rate at 50 mg/kg, iv administered as single dose treated 14 days before infection measured on 22 days postinfection; type: functional
[31] = test system: Bacillus anthracis; assay: Antimicrobial activity against Bacillus anthracis infected mouse spore inhalation anthrax model assessed as survival rate at 50 mg/kg, iv administered as single dose treated 28 days before infection measured on 22 days postinfection; type: functional
[32] = test system: Bacillus anthracis; assay: Antimicrobial activity against Bacillus anthracis infected mouse spore inhalation anthrax model assessed as bacterial load per gram of lung tissue at 30 mg/kg, ip every 48 hrs for 14 days treated 24 hrs postinfection; type: functional; conditions: route intraperitoneal
[33] = test system: Bacillus anthracis; assay: Antimicrobial activity against Bacillus anthracis infected mouse spore inhalation anthrax model assessed as bacterial load per gram of lung tissue at 10 mg/kg, ip every 48 hrs for 14 days treated 24 hrs postinfection; type: functional; conditions: route intraperitoneal
[34] = test system: Bacillus anthracis; assay: Antimicrobial activity against Bacillus anthracis infected mouse spore inhalation anthrax model assessed as bacterial load per gram of lung tissue at 3 mg/kg, ip every 48 hrs for 14 days treated 24 hrs postinfection; type: functional; conditions: route intraperitoneal
[35] = test system: Bacillus anthracis; assay: Antimicrobial activity against Bacillus anthracis infected mouse spore inhalation anthrax model assessed as bacterial load per gram of lung tissue at 1 mg/kg, ip every 48 hrs for 14 days treated 24 hrs postinfection; type: functional; conditions: route intraperitoneal
[36] = test system: Bacillus anthracis; assay: Antimicrobial activity against Bacillus anthracis infected mouse spore inhalation anthrax model assessed as bacterial load per gram of lung tissue at 0.3 mg/kg, ip every 48 hrs for 14 days treated 24 hrs postinfection; type: functional; conditions: route intraperitoneal
[37] = test system: Bacillus anthracis; assay: Antimicrobial activity against Bacillus anthracis infected mouse spore inhalation anthrax model assessed as bacterial load per gram of lung tissue at 50 mg/kg, iv administered as single dose treated 24 hrs postinfection; type: functional
[38] = test system: Bacillus anthracis; assay: Antimicrobial activity against Bacillus anthracis infected mouse spore inhalation anthrax model assessed as bacterial load per gram of lung tissue at 15 mg/kg, iv administered as single dose treated 24 hrs postinfection; type: functional
[39] = test system: Bacillus anthracis; assay: Antimicrobial activity against Bacillus anthracis infected mouse spore inhalation anthrax model assessed as bacterial load per gram of lung tissue at 5 mg/kg, iv administered as single dose treated 24 hrs postinfection; type: functional
[40] = test system: Bacillus anthracis; assay: Antimicrobial activity against Bacillus anthracis infected mouse spore inhalation anthrax model assessed as bacterial load per gram of lung tissue at 10 mg/kg, ip every 48 hrs for 14 days treated 36 hrs postinfection; type: functional; conditions: route intraperitoneal
[41] = test system: Bacillus anthracis; assay: Antimicrobial activity against Bacillus anthracis infected mouse spore inhalation anthrax model assessed as bacterial load per gram of lung tissue at 10 mg/kg, ip every 48 hrs for 14 days treated 48 hrs postinfection; type: functional; conditions: route intraperitoneal
[42] = test system: Bacillus anthracis; assay: Antimicrobial activity against Bacillus anthracis infected mouse spore inhalation anthrax model assessed as bacterial load per gram of lung tissue at 50 mg/kg, iv administered as single dose treated 42 hrs postinfection; type: functional
[43] = test system: Bacillus anthracis; assay: Antimicrobial activity against Bacillus anthracis infected mouse spore inhalation anthrax model assessed as bacterial load per gram of lung tissue at 50 mg/kg, iv administered as single dose treated 24 hrs before infection; type: functional
[44] = test system: Bacillus anthracis; assay: Antimicrobial activity against Bacillus anthracis infected mouse spore inhalation anthrax model assessed as bacterial load per gram of lung tissue at 50 mg/kg, iv administered as single dose treated 7 days before infection; type: functional
[45] = test system: Bacillus anthracis; assay: Antimicrobial activity against Bacillus anthracis infected mouse spore inhalation anthrax model assessed as bacterial load per gram of lung tissue at 50 mg/kg, iv administered as single dose treated 14 days before infection; type: functional
[46] = test system: Bacillus anthracis; assay: Antimicrobial activity against Bacillus anthracis infected mouse spore inhalation anthrax model assessed as bacterial load per gram of lung tissue at 50 mg/kg, iv administered as single dose treated 28 days before infection; type: functional
[47] = test system: Mus musculus; assay: Free peak concentration in Bacillus anthracis infected mouse spore inhalation anthrax model at 32 mg/kg, iv administered as single dose; type: ADME, organism-based; design: dose 32 mg/kg, route intravenous; conditions: in vivo
[48] = test system: Mus musculus; assay: fAUC (0.25 to 72 hrs) in Bacillus anthracis infected mouse spore inhalation anthrax model at 32 mg/kg, iv administered as single dose; type: ADME, organism-based; design: dose 32 mg/kg, route intravenous; conditions: in vivo
[49] = test system: Mus musculus; assay: Free peak concentration in Bacillus anthracis infected mouse spore inhalation anthrax model at 32 mg/kg, ip administered as single dose; type: ADME, organism-based; design: dose 32 mg/kg, route intraperitoneal; conditions: in vivo
[50] = test system: Mus musculus; assay: fAUC (0.25 to 72 hrs) in Bacillus anthracis infected mouse spore inhalation anthrax model at 32 mg/kg, ip administered as single dose; type: ADME, organism-based; design: dose 32 mg/kg, route intraperitoneal; conditions: in vivo
[51] = test system: Bacillus anthracis; assay: Antimicrobial activity against Bacillus anthracis infected mouse spore inhalation anthrax model assessed as survival rate at 0.1 mg/kg, ip every 48 hrs for 14 days treated 24 hrs postinfection measured on day 3; type: functional; conditions: route intraperitoneal
[52] = species on record: Mus musculus; conditions: in vivo, ip, 1.2 mg/kg

O=C(O)c1cn(C2CC2)c2cc(N3CCNCC3)c(F)cc2c1=O [CIPROFLOXACIN]
log10cfu [1]: 1090
log10cfu [2]: 2880
log10cfu [3]: 3080
MIC [4]: 0.12 µg/mL (≈ 0.362 µM)
MIC [5]: 0.5 µg/mL (≈ 1.51 µM)
Ratio [6]: 4
survival at 30 mg/kg [7]: 90%
survival at 30 mg/kg [8]: 70%
survival at 30 mg/kg [9]: 80%
survival at 30 mg/kg [10]: 0%
survival at 30 mg/kg [11]: 0%

CN[C@H](CC(C)C)C(=O)N[C@H]1C(=O)N[C@@H](CC(N)=O)C(=O)N[C@H]2C(=O)N[C@H]3C(=O)N[C@H](C(=O)N[C@H](C(=O)O)c4cc(O)cc(O)c4-c4cc3ccc4O)[C@H](O[C@H]3C[C@](C)(N)[C@@H](O)[C@H](C)O3)c3ccc(c(Cl)c3)Oc3cc2cc(c3O[C@@H]2O[C@H](CO)[C@@H](O)[C@H](O)[C@H]2O[C@H]2C[C@](C)(NCc3ccc(-c4ccc(Cl)cc4)cc3)[C@@H](O)[C@H](C)O2)Oc2ccc(cc2Cl)[C@H]1O [ORITAVANCIN]
MIC90 [12]: 0.12 µg/mL
Ratio [13]: 16
MIC [14]: 0.015 µg/mL
ED50 [15]: 1.2 mg/kg
survival at 30 mg/kg [16]: 100%
survival at 10 mg/kg [17]: 100%
survival at 3 mg/kg [18]: 100%
survival at 1 mg/kg [19]: 50%
survival at 0.3 mg/kg [20]: 30%
survival at 0.1 mg/kg [21]: 0%
survival at 50 mg/kg [22]: 100%
survival at 15 mg/kg [23]: 70%
survival at 5 mg/kg [24]: 40%
survival at 10 mg/kg [25]: 90%
survival at 10 mg/kg [26]: 50%
survival at 50 mg/kg [27]: 55%
survival at 50 mg/kg [28]: 100%
survival at 50 mg/kg [29]: 90%
survival at 50 mg/kg [30]: 100%
survival at 50 mg/kg [31]: 20%
log10cfu [32]: 18200
log10cfu [33]: 35000
log10cfu [34]: 36800
log10cfu [35]: 29500
log10cfu [36]: 28000
log10cfu [37]: 36100
log10cfu [38]: 20300
log10cfu [39]: 35000
log10cfu [40]: 2520
log10cfu [41]: 1680
log10cfu [42]: 740
log10cfu [43]: 1980
log10cfu [44]: 63000
log10cfu [45]: 65000
log10cfu [46]: 51000
Cmax_unbound [47]: 17 µg/mL
fAUC [48]: 61 µg·h/mL
Cmax_unbound [49]: 6.1 µg/mL
fAUC [50]: 54 µg·h/mL
MIC [4]: 0.004 µg/mL (≈ 0.00223 µM)
MIC [5]: 0.008 µg/mL (≈ 0.00446 µM)
Ratio [6]: 1
Activity [51]: 100%
fAUC [52]: 1.9 µg·h/mL
